# Laboratory results published in ChEMBL document CHEMBL1137655, “Isoxyl activation is required for bacteriostatic activity against Mycobacterium tuberculosis” (2007).
# Columns and labels:
# [1] = tested on: Mycobacterium tuberculosis; assay: microbe, parasite or virus in culture; settings: H37Rv ATCC 25618
# [2] = tested on: Mycobacterium tuberculosis; assay: Antimycobacterial activity against Mycobacterium tuberculosis MT1K ISO-R22 mutant overexpressing ethA gene by colorimetric resazurin microtiter assay; format: functional
# How it was run: (§1)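 Resazurin colorimetric microtiter MIC in 7H9-ADC broth with 2% DMSO at 37°C; strains carry empty pVV16 or pVVethA complementation vector; ISO tested up to 40 μg/ml, highest soluble level.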
# [3] = tested on: Mycobacterium tuberculosis; assay: Antimycobacterial activity against Mycobacterium tuberculosis H37Rv ATCC 25618 overexpressing ethR gene by colorimetric resazurin microtiter assay; format: functional
# How it was run: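 Resazurin colorimetric microtiter MIC in 7H9-ADC broth at 37°C, for H37Rv carrying ethR on pVV vector; ISO tested up to 40 μg/ml, the solubility limit.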
# [4] = tested on: Mycobacterium tuberculosis; assay: Ratio of MIC for Mycobacterium tuberculosis H37Rv overexpressing ethR gene to MIC for wild-type Mycobacterium tuberculosis H37Rv expressing VV16 plasmid; format: functional
# How it was run: (§2)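 Ratio of resazurin microtiter MICs in 7H9-ADC broth for H37Rv carrying pVVethR or pVVethA versus empty pVV16; ethA strain run at 32°C, ethR at 37°C.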
# [5] = tested on: Mycobacterium tuberculosis; assay: Ratio of MIC for wild-type Mycobacterium tuberculosis H37Rv expressing VV16 plasmid to MIC for Mycobacterium tuberculosis H37Rv overexpressing ethA gene; format: functional
# How it was run: as §2
# [6] = tested on: Mycobacterium tuberculosis; assay: Antimycobacterial activity against Mycobacterium tuberculosis MT1K ISO-R22 mutant expressing VV16 plasmid by colorimetric resazurin microtiter assay; format: functional
# How it was run: as §1
# [7] = tested on: Mycobacterium tuberculosis; assay: Antimycobacterial activity against Mycobacterium tuberculosis MT1K ISO-R33 mutant overexpressing ethA gene by colorimetric resazurin microtiter assay; format: functional
# How it was run: as §1
# [8] = tested on: Mycobacterium tuberculosis; assay: Antimycobacterial activity against Mycobacterium tuberculosis MT1K ISO-R33 mutant expressing VV16 plasmid by colorimetric resazurin microtiter assay; format: functional
# How it was run: as §1
compound,measurement,setting,value
CC(C)CCOc1ccc(NC(=S)Nc2ccc(OCCC(C)C)cc2)cc1 [TIOCARLIDE],MIC,[1],2.5 µg/mL
same,MIC,[2],5 µg/mL
same,MIC,[3],> 40 µg/mL
same,fold change (FC),[4],8
same,fold change (FC),[5],2
same,MIC,[6],>40 µg/mL
same,MIC,[7],5 µg/mL
same,MIC,[8],>40 µg/mL
